# In article PMC8576641 (The Journal of organic chemistry, 2021):
# Marks after values point to notes of the source that are not given here. No end group written: not given here.
# Tests used:
# [1] = 298 K; average of HN CSD values at T(L3), K(S+1) and G(L4) ΔδHα/α', K1R-HP7 as fully-folded state; cited from earlier work
# CD thermal denaturation = assay type: physicochemical; settings: for β-Strap %-fold χF at 291K: local β-strap folding at 291 K (18 °C) from best-fitted melting curves of [θ(T)]228, phosphate buffer 15 mM, pH 6.5; for T·ΔΔSF°: entropic difference between pairs as printed: 2b/2a, 3d/3e; for χF / % fold (NMR and CD collectively): 291 K, NMR and CD data together; for ΔGF*: free energy at temperature T* of maximal stability, from thermostability curves; for % folded below 50 °C: plateau of thermal stability from 0 to ~50 °C, dynamic equilibrium of stable conformational states; for ΔCpF°: heat capacity of folding
# [2] = Kinetic solubility in phosphate buffer; assay type: physicochemical; settings: phosphate buffer (PB, 50 mM), pH 7.4
# [3] = Loop %-folding by 1H NMR from glycine Hα/α' splitting; assay type: physicochemical; settings: 291 K; ΔδHα/α'G(L4) model with 0.33 ppm as fully-folded state (model of ref 27)
# Method in brief: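 Peptide samples at 3–10 mM for 1H NMR, TOCSY (80 ms mixing), NOESY (200 ms mixing) and 1H–13C HSQC. Samples for 1H–15N HSQC and HMBC were at 10–20 mM, with some constructs at 10–70 mM. Chemical shift deviations are experimental δH minus calculated random-coil δH. Random-coil values were checked against random-coil reference peptides (Δ|CSD| ≤ 0.20 ppm).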
Substance,β-Strap %-fold χF at 291K (CD thermal denaturation) [%],solubility [2] [mM],Loop %-fold χF (value in parentheses) [3] [%],other results
Ac-NPATGK-NH2 [Loop],,,,Loop %-fold χF [1]: 6 ± 7%^d
Ac-W-NPATGK-W-NH2 [Tr-HP7],,,,Loop %-fold χF [1]: 49 ± 1%^d
Ac-WDDATKTWTG-NH2 [1b],54 ± 7,35.3,,
Ac-WNPATGKWTG-NH2 [1a],28 ± 1,2.9,70,
Ac-WTFNPATGKFKWTG-NH2 [1c],63 ± 4,22.3,151,
Ac-WVWGPGTGKWVW-NH2 [2b],56 ± 1,0.8,9,T·ΔΔSF° (CD thermal denaturation): 3.25 kcal/mol
Ac-WVWNPATGKWVW-NH2 [2a],99 ± 1,1.2,154,"χF / % fold (NMR and CD collectively) (CD thermal denaturation): > 90%; ΔGF° (CD thermal denaturation; folding free energy at 298 K, two-state model from CD melts): -2.36 kcal/mol; ΔGF* (CD thermal denaturation): -2.50 kcal/mol; % folded below 50 °C (CD thermal denaturation): > 80%"
KTW-NPATGK-WTE [HP7],,,,Loop %-fold χF [1]: 89 ± 1%^d
RWHWNPATGKWVWE [3b],95 ± 2,56.3,167,ΔGF* (CD thermal denaturation): -1.84 kcal/mol; ΔCpF° (CD thermal denaturation; two-state model from CD melts): −158 ± 3 cal·mol^−1·deg^−1; % folded below 50 °C (CD thermal denaturation): > 80%
RWNPATGKWE [3c],84 ± 11,39.5,139,ΔCpF° (CD thermal denaturation; two-state model from CD melts): −106 cal·mol^−1·deg^−1
RWVWGGGGKKGGGGWVWE [3d],88 ± 1,5.8,,T·ΔΔSF° (CD thermal denaturation): -3.53 kcal/mol
RWVWNPATGKWVWE [3a],89 ± 14,27.1,154,χF / % fold (NMR and CD collectively) (CD thermal denaturation): 89–93%; ΔCpF° (CD thermal denaturation; two-state model from CD melts): −53 cal·mol^−1·deg^−1; % folded below 50 °C (CD thermal denaturation): > 80%
RWVWRDYRFDMGFDWVWE [3e],55 ± 1,0.6,,
RWVWRDYRGDMGFDWVWE [3f],82 ± 1,8.2,,ΔGF* (CD thermal denaturation): -3.18 kcal/mol
